This note sets out measurements from ChEMBL document CHEMBL1143389, “Synthesis, structure and antibacterial activity of new 2-(1-(2-(substituted-phenyl)-5-methyloxazol-4-yl)-3-(2-substitued-phenyl)-4,5-dihydro-1H-pyrazol-5-yl)-7-substitued-1,2,3,4-tetrahydroisoquinoline derivatives” (Bioorg Med Chem, 2009).

Broadly, the MIC is the lowest concentration found to suppress growth. High values mean a less susceptible organism, low ones a more susceptible organism.

≈ marks a conversion by molar mass, not a printed value.

One experiment has as its system Staphylococcus aureus. In words: Antimicrobial activity against Staphylococcus aureus ATCC 6538 after 24 hrs by MTT assay. The settings on record: ATCC 6538, 24 h. In general terms: Formazan colour is commonly taken as a measure of viable cells.
The next experiment deals with Pseudomonas fluorescens. In words: Antimicrobial activity against Pseudomonas fluorescens ATCC 13525 after 24 hrs by MTT assay. The settings on record: ATCC 13525, 24 h.
In a further experiment the test system is Escherichia coli. The experiment can be described thus: Antimicrobial activity against Escherichia coli after 24 hrs by MTT assay.
For another experiment, the system named is Bacillus subtilis. In words: Antimicrobial activity against Bacillus subtilis ATCC 6633 after 24 hrs by MTT assay. The settings on record: ATCC 6633, 24 h. The class given is functional. In outline: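 Mueller-Hinton medium (casein hydrolysate, soluble starch, beef extract). Compounds were serially diluted in DMSO in medium, with an inoculum of about 10⁵ cfu/mL, and incubated at 37 °C for 24 h. MIC was read visually. MTT (2 mg/mL in PBS, pH 7.4) was then added for 4–5 h at room temperature. Dye was extracted with isopropanol containing 5% 1 mol/L HCl for 12 h, and OD was read at 550 nm.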

Consider `Cc1oc(-c2ccccc2F)nc1N1N=C(c2ccccc2F)CC1N1CCc2ccccc2C1` (centres undefined), for which the MIC is 12.5 mg/L (≈ 26.6 µM) with Staphylococcus aureus, 50 mg/L (≈ 106 µM) against Pseudomonas fluorescens, over 50 mg/L in the experiment with Escherichia coli and 12.5 mg/L (≈ 26.6 µM) against Bacillus subtilis.

For the compound `COc1ccc2c(c1)CN(C1CC(c3ccc(Cl)cc3Cl)=NN1c1nc(-c3ccccc3C(F)(F)F)oc1C)CC2` (centres undefined), the MIC against Staphylococcus aureus was 1.56 mg/L (≈ 2.6 µM); against Pseudomonas fluorescens, over 50 mg/L; in the experiment with Escherichia coli, over 50 mg/L; in the experiment with Bacillus subtilis, 3.12 mg/L (≈ 5.2 µM).

Turning to `Cc1oc(-c2ccccc2F)nc1N1N=C(c2ccccc2C(F)(F)F)CC1N1CCc2ccccc2C1` (centres undefined), the MIC in the experiment with Staphylococcus aureus amounted to 6.25 mg/L (≈ 12 µM); in the experiment on Pseudomonas fluorescens, 50 mg/L (≈ 96.1 µM); against Escherichia coli it was 50 mg/L (≈ 96.1 µM); against Bacillus subtilis, 12.5 mg/L (≈ 24 µM).

`COc1ccc2c(c1)CN(C1CC(c3ccccc3C(F)(F)F)=NN1c1nc(-c3ccccc3C(F)(F)F)oc1C)CC2` (centres undefined): the MIC in the experiment on Staphylococcus aureus turned out to be 3.12 mg/L (≈ 5.2 µM); against Pseudomonas fluorescens, 12.5 mg/L (≈ 20.8 µM); against Escherichia coli it was 25 mg/L (≈ 41.6 µM); with Bacillus subtilis, 3.12 mg/L (≈ 5.2 µM).

With `C=Cc1ccccc1-c1nc(N2N=C(c3ccccc3C(F)(F)F)CC2N2CCc3ccc(OC)cc3C2)c(C)o1` (centres undefined), the MIC with Staphylococcus aureus was 6.25 mg/L (≈ 11.2 µM); in the experiment with Pseudomonas fluorescens it was 3.12 mg/L (≈ 5.59 µM); with Escherichia coli, 50 mg/L (≈ 89.5 µM); in the experiment on Bacillus subtilis, 6.25 mg/L (≈ 11.2 µM).

Regarding `C=Cc1ccccc1-c1nc(N2N=C(c3ccc(Cl)cc3Cl)CC2N2CCc3ccc(OC)cc3C2)c(C)o1` (centres undefined), the MIC against Staphylococcus aureus was 3.12 mg/L (≈ 5.59 µM); against Pseudomonas fluorescens, over 50 mg/L; in the experiment on Escherichia coli it was 50 mg/L (≈ 89.4 µM); in the experiment on Bacillus subtilis it was 3.12 mg/L (≈ 5.59 µM).

As for `C=Cc1ccccc1-c1nc(N2N=C(c3ccc(-c4ccco4)cc3)CC2N2CCc3ccccc3C2)c(C)o1` (centres undefined), the MIC against Staphylococcus aureus was 1.56 mg/L (≈ 2.97 µM); with Pseudomonas fluorescens, 50 mg/L (≈ 94.9 µM); in the experiment with Escherichia coli, over 50 mg/L; with Bacillus subtilis it was 3.12 mg/L (≈ 5.93 µM).

With `Cc1oc(-c2ccccc2C(F)(F)F)nc1N1N=C(c2ccccc2)CC1N1CCc2ccccc2C1` (centres undefined), the MIC in the experiment with Staphylococcus aureus was found to be 25 mg/L (≈ 49.7 µM); in the experiment with Pseudomonas fluorescens, 50 mg/L (≈ 99.5 µM); in the experiment on Escherichia coli, 50 mg/L (≈ 99.5 µM); in the experiment on Bacillus subtilis, 12.5 mg/L (≈ 24.9 µM).

In the case of `C=Cc1ccccc1-c1nc(N2N=C(c3ccccc3F)CC2N2CCc3ccc(OC)cc3C2)c(C)o1` (centres undefined), the MIC with Staphylococcus aureus was found to be 50 mg/L (≈ 98.3 µM); against Pseudomonas fluorescens it was 50 mg/L (≈ 98.3 µM); against Escherichia coli, 50 mg/L (≈ 98.3 µM); against Bacillus subtilis, 12.5 mg/L (≈ 24.6 µM).

In the case of `Cc1oc(-c2ccc(F)cc2F)nc1N1N=C(c2ccccc2F)CC1N1CCc2ccccc2C1` (centres undefined), the MIC in the experiment on Staphylococcus aureus was determined as 6.25 mg/L (≈ 12.8 µM); with Pseudomonas fluorescens it was 25 mg/L (≈ 51.2 µM); against Escherichia coli it was 25 mg/L (≈ 51.2 µM); in the experiment on Bacillus subtilis, 25 mg/L (≈ 51.2 µM).

For the compound `Cc1oc(-c2ccccc2C(F)(F)F)nc1N1N=C(c2ccccc2C(F)(F)F)CC1N1CCc2ccccc2C1` (centres undefined), the MIC came out at 6.25 mg/L (≈ 11 µM) in the experiment on Staphylococcus aureus, 50 mg/L (≈ 87.6 µM) in the experiment with Pseudomonas fluorescens, 50 mg/L (≈ 87.6 µM) against Escherichia coli and 6.25 mg/L (≈ 11 µM) with Bacillus subtilis.

As for `C=Cc1ccccc1-c1nc(N2N=C(c3ccc(-c4ccco4)cc3)CC2N2CCc3ccc(OC)cc3C2)c(C)o1` (centres undefined), the MIC with Staphylococcus aureus is 3.12 mg/L (≈ 5.61 µM); against Pseudomonas fluorescens, 25 mg/L (≈ 44.9 µM); in the experiment on Escherichia coli, over 50 mg/L; in the experiment with Bacillus subtilis, 3.12 mg/L (≈ 5.61 µM).

As for `Cc1oc(-c2ccccc2F)nc1N1N=C(c2ccc(-c3ccco3)cc2)CC1N1CCc2ccccc2C1` (centres undefined), the MIC is 3.12 mg/L (≈ 6.03 µM) against Staphylococcus aureus, 25 mg/L (≈ 48.2 µM) with Pseudomonas fluorescens, over 50 mg/L with Escherichia coli and 1.56 mg/L (≈ 3.01 µM) against Bacillus subtilis.

Turning to `COc1ccc2c(c1)CN(C1CC(c3ccccc3F)=NN1c1nc(-c3ccccc3C(F)(F)F)oc1C)CC2` (centres undefined), the minimal inhibitory concentration (MIC) with Staphylococcus aureus is 25 mg/L (≈ 45.4 µM); in the experiment with Pseudomonas fluorescens it was 25 mg/L (≈ 45.4 µM); against Escherichia coli, 50 mg/L (≈ 90.8 µM); in the experiment on Bacillus subtilis, 25 mg/L (≈ 45.4 µM).

Consider `Cc1oc(-c2ccc(F)cc2F)nc1N1N=C(c2ccccc2)CC1N1CCc2ccccc2C1` (centres undefined), for which the MIC in the experiment on Staphylococcus aureus was found to be 12.5 mg/L (≈ 26.6 µM); in the experiment with Pseudomonas fluorescens, 50 mg/L (≈ 106 µM); in the experiment with Escherichia coli, 12.5 mg/L (≈ 26.6 µM); in the experiment on Bacillus subtilis, 12.5 mg/L (≈ 26.6 µM).

Regarding `C=Cc1ccccc1-c1nc(N2N=C(c3ccccc3C(F)(F)F)CC2N2CCc3ccccc3C2)c(C)o1` (centres undefined), the minimum inhibitory concentration (MIC) was 12.5 mg/L (≈ 23.6 µM) against Staphylococcus aureus, 50 mg/L (≈ 94.6 µM) in the experiment with Pseudomonas fluorescens, over 50 mg/L in the experiment with Escherichia coli and 12.5 mg/L (≈ 23.6 µM) in the experiment on Bacillus subtilis.
